Source: PubChem (several laboratories)
Most compounds without a hit are left out; they make up all but 6.3% or so of the library.
SF-1 act: activators of human nuclear receptor SF-1; CHO-K1 Gal4-SF-1 LBD luciferase reporter; % increase over DMSO SF-1-specific signal; activation, % at 10 µM; hit rate 1.9% among 65,000;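 active = activation above the mean activation of all tested compounds plus 3 SD, cut at about 50% in these data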
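Assay system – CHO-K1 cells with Gal4–hSF-1 LBD chimera plus Gal4-driven luciferase · Quantity – 4,000 cells per well · Times – compound added 1 h post-seeding, 20 h exposure at 37 °C, 5% CO2 · Measured by – luciferase light emission · Benchmarks – DMSO and mock-transfected background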
MT1-MMP txn act: activates MT1-MMP transcription; HT1080 MT1-MMP promoter luciferase reporter, luminescence, overnight; stronger effect = higher value; activation factor at 10 µM; hit rate 0.16% among 86,000;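 active = activation factor of at least 2 for MT1-MMP transcription at 10 µM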
RORa activator: activators of human nuclear receptor RORA; CHO-K1 Gal4-RORA LBD luciferase reporter, luminescence; percent increase over mock-subtracted basal signal; activation, % at 10 µM; hit rate 1.5% among 65,000; AID 560;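 active = activation above the mean of all tested compounds plus 3 SD, cut at about 49% in these data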
Target sequence (P35398 whole entry, looked up, the tested form may be a part): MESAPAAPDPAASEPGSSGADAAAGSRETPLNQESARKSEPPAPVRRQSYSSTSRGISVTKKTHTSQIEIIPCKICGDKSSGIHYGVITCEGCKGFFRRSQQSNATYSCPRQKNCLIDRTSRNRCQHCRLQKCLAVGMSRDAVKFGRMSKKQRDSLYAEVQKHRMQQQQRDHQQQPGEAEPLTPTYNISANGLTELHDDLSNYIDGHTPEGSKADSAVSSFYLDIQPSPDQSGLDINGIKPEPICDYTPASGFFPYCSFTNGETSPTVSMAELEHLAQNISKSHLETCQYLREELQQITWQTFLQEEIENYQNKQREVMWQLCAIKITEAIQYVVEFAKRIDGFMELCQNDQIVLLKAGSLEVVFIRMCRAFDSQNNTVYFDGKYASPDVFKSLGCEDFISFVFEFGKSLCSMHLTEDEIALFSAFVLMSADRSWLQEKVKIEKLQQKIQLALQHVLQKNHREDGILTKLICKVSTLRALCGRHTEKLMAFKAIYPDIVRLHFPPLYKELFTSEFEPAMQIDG
M1 antag: antagonists of rat M1 muscarinic receptor | B-score at 10 µM | CHO-M1 cells, Fluo-4 calcium, ACh EC80 antagonist mode; stronger effect = lower value | P08482 | hit rate 3.4% among 64,000 | AID 628;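 active = calcium fluorescence response, raw or row-and-column corrected B-score, differing from the plate sample mean either way at a set confidence level, mostly lower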
M1 agonist: M1 muscarinic receptor agonism; hit rate 3% among 64,000; B-score at 10 µM; CHO-M1 cells, Fluo-4 calcium fluorescence, agonist mode; stronger effect = higher value;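 active = fluorescence rise, raw or as B-score row- and column-corrected plate score, outside the 99.7% band of its plate's samples, either direction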
Hits are given with their value; 0 = inactive; - = not tested or not shown.

SMILES	SF-1 act	MT1-MMP txn act	RORa activator	M1 antag	M1 agonist
CCOc1cc(CNc2ccc3[nH]c(=O)[nH]c3c2)ccc1OCC(=O)NC(C)(C)C	0	0	0	0	7.4
CCCCCCc1nnc(N)s1	-	0	-	-	-
COc1cccc(-c2nnc(Nc3nc4c(F)cccc4s3)o2)c1	51	0	0	0	0
COc1cc(CCC(=O)OCn2nnc3ccccc3c2=O)cc(OC)c1OC	0	0	0	2.7	0
Cc1ncsc1C(=O)Nc1nc2c(s1)CCCC2	66	0	57	0	0
CCCS(=O)(=O)N1CCCC(C(=O)NCC2CCCO2)C1 (configuration not stated)	0	0	0	0	0
Cc1ccsc1C(=O)OCC(=O)NCC1CCCO1 (configuration not stated)	0	0	0	0	0
Cc1sc(NC(=O)c2cccs2)c(C(N)=O)c1C	51	0	0	0	0
CCOC(=O)Cc1nnc(NC(=O)c2ccccc2OCC)s1	-	0	-	0	0
CCS(=O)(=O)Nc1cc(-c2nc3cccnc3s2)ccc1C	71	0	0	0	0
CN(C)CCNC(=O)C(C(=O)c1ccc(F)cc1)n1ccccc1=O (configuration not stated)	0	0	0	0	0
CCOC(=O)CNC(=O)c1sc(NC(=O)c2ccccc2F)nc1C	53	0	0	0	0
Nn1c(-c2ccccc2Cl)nnc1-c1ccccc1Cl	-	2	-	-	-
COc1ccc(NCc2ccc3c(c2)OCO3)cc1Cl	0	0	0	0	0
O=C(c1cc2ccccc2o1)c1nc2c(n1O)CCCCC2	0	0	56	0	0
COc1ccc(-n2nc3c(c2NC(=O)c2cc(Br)ccc2Cl)CS(=O)C3)cc1 (configuration not stated)	0	0	0	0	0
c1cncc(-c2nc(-c3ccc4c(c3)OCO4)cs2)c1	0	0	0	0	0
CC(C)NC(=O)COc1ncnc2sccc12	-	0	-	-	-
Cc1ccc2nc3sc(C(=O)NCc4ccco4)c(N)c3cc2c1	-	0	-	-	-
Cc1c(C(=O)NCC2CCCO2)oc2ccc3c(c12)C(=O)CC(C)(C)O3 (configuration not stated)	61.5	-	0	0	0
Cc1oc2c(CN3CCCC3)c(O)ccc2c(=O)c1-c1ccccc1	0	0	0	0	3.2
Cc1cc2c(cc1C)NC(c1c(C)n(C)n(-c3ccccc3)c1=O)C1=C(CC(C)(C)CC1=O)N2 (configuration not stated)	62	0	0	0	47
Cc1cc(C(=O)COC(=O)CCC(=O)c2ccc3c(c2)OCCO3)c(C)n1Cc1ccco1	0	0	0	0	0
COc1ccc(-n2nnc3c(SCC(=O)OCc4ccccc4)ncnc32)cc1	0	0	0	0	0
Cc1cc(-n2c(C)cc(C(=O)CN3C(=O)NC4(CCCCC4)C3=O)c2C)no1	0	0	0	1.7	0
SMILES	SF-1 act	MT1-MMP txn act	RORa activator	M1 antag	M1 agonist
Cc1ccc(CNC(=O)C2(CC(C)C)C=CCN2C(=O)c2ccccc2)o1 (configuration not stated)	-	0	-	-	-
N#CC1=C(N)Oc2cc(Nc3ccccc3)ccc2C1c1ccncc1 (configuration not stated)	-	0	-	-	-
O=C(NCc1ccco1)c1cc2ccccc2c(=O)o1	0	0	0	0	0
COc1ccc(/C=C/C2=NC(=C\N(C)C)/C(=O)O2)cc1	50.5	0	0	0	0
O=C(Nc1nc(-c2ccccc2)ns1)c1cccs1	75.5	0	0	0	0
O=c1[nH]c(-c2ccccn2)nc2ccccc12	0	0	0	0	0
O=C1NCCc2c1[nH]c1c(Cl)ccc(Cl)c21	0	0	0	0	28
O=C(CCn1nc(-c2ccc(Cl)cc2)ccc1=O)N1CCOCC1	0	0	0	0	0
COc1cc(NC(=O)C2CC(=O)NC3=C2C(=O)CCC3)c(OC)cc1Cl (configuration not stated)	-	0	-	-	-
c1ccc(-c2nc3c(ccc4ccccc43)[nH]2)nc1	-	2.3	-	-	-
CC(=O)N1CC=CC1(CC(C)C)C(=O)NCc1ccccn1 (configuration not stated)	-	0	-	-	-
Cn1c(NCc2ccccc2)nc2c1c(=O)n(Cc1ccc(Br)cc1)c(=O)n2C	0	0	0	0	0
CCc1c(C)c2nncn2[nH]c1=O	0	0	0	0	0
Cc1cc(C(=O)CSc2nnnn2-c2ccccc2)c(C)n1CC1CCCO1 (configuration not stated)	68	0	0	0	0
CN1CCN(C(=O)C2CC(c3c(F)cccc3Cl)=NO2)CC1 (configuration not stated)	0	0	0	0	0
CCOc1ccc2nc(SCC(=O)N3CCCCCC3)c(C#N)cc2c1	0	0	0	0	0
N#C/C(=N\Nc1ccccc1F)C(=N)N1CCCCC1	-	2	-	-	-
CCOC(=O)c1ccc(N2C(=O)CC(N3CCC(Nc4ccc(F)cc4)CC3)C2=O)cc1 (configuration not stated)	-	0	-	-	-
NC(=O)c1ccsc1NC(=O)C1CCCCC1	0	0	0	0	0
CSc1ncccc1C(=O)OCc1ccccc1	0	0	0	0	0
COC(=O)c1ccc(C(NC(=O)OCc2ccccc2)/C(F)=C/[C@@H](C)C(=O)N2CCN(C)CC2)cc1 (some centres not stated)	-	0	-	-	-
CCOC(=O)c1c(C)n(C)c2ccc(OCC(O)CN3C(=O)c4ccccc4S3(=O)=O)cc12 (configuration not stated)	0	0	0	0	7.2
CN1CCN(c2ccc(NC(=O)c3ccc4c(c3)OCO4)cc2)CC1	61.1	0	0	0	0
Cc1ccc(-n2cc3c(=O)n(C)c(=O)n(C)c3c2)cc1C	0	0	0	0	0
Cc1nnc(N(CCC#N)CCC#N)s1	0	0	0	0	0
SMILES	SF-1 act	MT1-MMP txn act	RORa activator	M1 antag	M1 agonist
COCCn1c(C)nc2oc3ccc(Br)cc3c(=O)c2c1=O	0	0	0	1.86	0
COC(=O)[C@@]1(Cc2ccc(OC)cc2)[C@H]2c3cc(C(=O)N(C)C)n(CCc4ccccn4)c3C[C@H]2CN1C(=O)c1ccccc1	-	0	-	-	-
CSc1nc(-c2ccco2)nn1S(C)(=O)=O	0	0	0	0	0
CCOC(=O)N1CCN(C(=O)c2cc(Cl)c(Cl)cc2C(=O)O)CC1	0	0	0	0	4.6
CCOC(=O)N1CCN(C(=O)CCCOc2ccccc2)CC1	75	0	0	0	0
CCCCP(=O)(CCCC)Cc1ccccc1	-	0	-	-	-
CCc1ccccc1N(CC(=O)N1CCN(c2ccccc2)CC1)S(C)(=O)=O	0	0	0	0	0
CCn1cc(S(=O)(=O)CC(=O)NC2CCCCC2)c2ccccc21	0	0	0	3.2	0
Cc1csc2ncc(C(=O)Nc3ccc4c(c3)OCCO4)c(=O)n12	0	0	97.2	0	0
CC(=O)N1CCN(c2ccc(NC(=O)c3ccc4c(c3)OCCO4)cc2)CC1	0	0	0	0	0
Clc1ccc(Cc2noc(Cc3ccccc3)n2)cc1Cl	0	0	0	1.8	0
O=C(NCC1COc2ccccc2O1)c1ccccc1 (configuration not stated)	52	0	70	0	0
Cc1ccc(/C=N/c2sc3c(c2C#N)CCC3)s1	0	2.3	0	0	0
O=C(c1ccco1)N1CCN(c2ncnc3scc(-c4cccs4)c23)CC1	0	0	0	0	1.9
CCN(/C=N/c1sc2c(c1C#N)CCCCC2)CC	-	0	-	-	-
Cc1cccc(NC(=O)c2cc3ccccc3c(=O)o2)n1	65	0	57	-	-
c1ccc(-c2nn3c(-c4ccncc4)nnc3s2)nc1	0	0	0	0	0
CCCC1C2CN(C(C)C)CC=C2C(C#N)=C(N)C1(C#N)C#N (configuration not stated)	0	0	0	0	8.3
